# Reference: ChEMBL document CHEMBL5724801, “EUbOPEN Chemogenomics Library - Multiplex” (2024)
# “And” between values parts separate entries of the source, which are not always exact repeats. Identical values can stand only once.
# How the values were obtained:
# Format in all cases: toxicity, cell-based
# [1] = system: Fibroblast; test: Multiplex assay against human fibroblast
# Procedure, shortened: (§1)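 Per cents of healthy-nucleus cells form the tubulin, mitochondrial-mass and membrane-permeability phenotype values. Live cells were stained at seeding with Hoechst33342, BioTracker Green Microtubule Cytoskeleton Dye, MitoTracker Red and Annexin V Alexa Fluor 680. After compound addition they were imaged on a CQ1 microscope at 37°C and 5% CO2, and CellPathfinder machine-learning gating split them into Hoechst high-intensity objects or normal cells, normal cells into healthy, pyknosed or fragmented nuclei, and pyknosed cells into mitotic or apoptotic.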
# [2] = system: U2OS; test: Multiplex assay against U2OS; conditions: human; procedure, shortened: as §1
# [3] = system: HEK-293T; test: Multiplex assay against HEK293T; conditions: human; procedure, shortened: as §1
# [4] = 12 h, 1 µM, compound concentration 1 uM
# [5] = 12 h, 10 µM, compound concentration 10 uM
# [6] = 24 h, 1 µM, compound concentration 1 uM
# [7] = 24 h, 10 µM, compound concentration 10 uM
# [8] = 48 h, 1 µM, compound concentration 1 uM
# [9] = 48 h, 10 µM, compound concentration 10 uM
smiles,measurement,setting,value
O=C(CCCc1ccccc1)Nc1nc2ccccc2c(=O)s1,Population Apoptotic (%),[1]; [4],58% and 34%
same,Population Fragmented Nuclei (%),[1]; [4],9% and 19%
same,Population Healthy Nuclei (%),[1]; [4],66% and 49%
same,Population Hoechst High Intensity Objects (%),[1]; [4],2% and 3%
same,Population Membrane Permeable-Phenotype (%),[1]; [4],0% and 9%
same,Population Mitochondria Different-Phenotype (%),[1]; [4],4% and 7%
same,Population Mitotic Cells (%),[1]; [4],41% and 65%
same,Population Normal (%),[1]; [4],97% and 96%
same,Population Pyknosed Nuclei (%),[1]; [4],23% and 31%
same,Population Tubulin-Different-Phenotype (%),[1]; [4],34% and 35%
same,Total Cell Count,[1]; [4],127 and 135
same,Population Apoptotic (%),[1]; [5],51% and 31%
same,Population Fragmented Nuclei (%),[1]; [5],21% and 26%
same,Population Healthy Nuclei (%),[1]; [5],58% and 38%
same,Population Hoechst High Intensity Objects (%),[1]; [5],2% and 12%
same,Population Mitotic Cells (%),[1]; [5],48% and 68%
same,Population Normal (%),[1]; [5],97% and 87%
same,Population Pyknosed Nuclei (%),[1]; [5],20% and 35%
same,Population Tubulin-Different-Phenotype (%),[1]; [5],28% and 48%
same,Total Cell Count,[1]; [5],147 and 133
same,Population Apoptotic (%),[1]; [6],50% and 42%
same,Population Fragmented Nuclei (%),[1]; [6],13% and 21%
same,Population Healthy Nuclei (%),[1]; [6],68% and 51%
same,Population Hoechst High Intensity Objects (%),[1]; [6],2% and 5%
same,Population Membrane Permeable-Phenotype (%),[1]; [6],0% and 4%
same,Population Mitochondria Different-Phenotype (%),[1]; [6],5% and 4%
same,Population Mitotic Cells (%),[1]; [6],50% and 57%
same,Population Normal (%),[1]; [6],97% and 94%
same,Population Pyknosed Nuclei (%),[1]; [6],18% and 26%
same,Population Tubulin-Different-Phenotype (%),[1]; [6],20% and 35%
same,Total Cell Count,[1]; [6],147 and 131
same,Population Apoptotic (%),[1]; [7],46% and 53%
same,Population Fragmented Nuclei (%),[1]; [7],19% and 34%
same,Population Healthy Nuclei (%),[1]; [7],60% and 39%
same,Population Hoechst High Intensity Objects (%),[1]; [7],5%
same,Population Membrane Permeable-Phenotype (%),[1]; [7],0% and 18%
same,Population Mitotic Cells (%),[1]; [7],53% and 46%
same,Population Normal (%),[1]; [7],94%
same,Population Pyknosed Nuclei (%),[1]; [7],20% and 25%
same,Total Cell Count,[1]; [7],135 and 134
same,Population Apoptotic (%),[1]; [8],59% and 42%
same,Population Fragmented Nuclei (%),[1]; [8],13% and 26%
same,Population Healthy Nuclei (%),[1]; [8],66% and 58%
same,Population Hoechst High Intensity Objects (%),[1]; [8],5% and 2%
same,Population Membrane Permeable-Phenotype (%),[1]; [8],1% and 4%
same,Population Mitochondria Different-Phenotype (%),[1]; [8],1% and 6%
same,Population Mitotic Cells (%),[1]; [8],40% and 57%
same,Population Normal (%),[1]; [8],94% and 97%
same,Population Pyknosed Nuclei (%),[1]; [8],19% and 15%
same,Population Tubulin-Different-Phenotype (%),[1]; [8],32% and 50%
same,Total Cell Count,[1]; [8],146 and 127
same,Population Apoptotic (%),[1]; [9],58% and 77%
same,Population Fragmented Nuclei (%),[1]; [9],19% and 40%
same,Population Healthy Nuclei (%),[1]; [9],58% and 43%
same,Population Hoechst High Intensity Objects (%),[1]; [9],2% and 5%
same,Population Membrane Permeable-Phenotype (%),[1]; [9],1% and 10%
same,Population Mitotic Cells (%),[1]; [9],41% and 22%
same,Population Normal (%),[1]; [9],97% and 94%
same,Population Pyknosed Nuclei (%),[1]; [9],22% and 16%
same,Population Tubulin-Different-Phenotype (%),[1]; [9],26% and 73%
same,Total Cell Count,[1]; [9],143 and 119
same,Population Apoptotic (%),[2]; [4],92% and 55%
same,Population Fragmented Nuclei (%),[2]; [4],26% and 17%
same,Population Healthy Nuclei (%),[2]; [4],64% and 74%
same,Population Hoechst High Intensity Objects (%),[2]; [4],2% and 0%
same,Population Membrane Permeable-Phenotype (%),[2]; [4],4% and 7%
same,Population Mitochondria Different-Phenotype (%),[2]; [4],2% and 3%
same,Population Normal (%),[2]; [4],97% and 100%
same,Population Pyknosed Nuclei (%),[2]; [4],9% and 7%
same,Population Tubulin-Different-Phenotype (%),[2]; [4],1% and 2%
same,Total Cell Count,[2]; [4],274 and 113
same,Population Apoptotic (%),[2]; [5],72% and 100%
same,Population Fragmented Nuclei (%),[2]; [5],31% and 20%
same,Population Healthy Nuclei (%),[2]; [5],58% and 67%
same,Population Hoechst High Intensity Objects (%),[2]; [5],2% and 4%
same,Population Membrane Permeable-Phenotype (%),[2]; [5],2% and 7%
same,Population Mitochondria Different-Phenotype (%),[2]; [5],0% and 6%
same,Population Normal (%),[2]; [5],97% and 95%
same,Population Pyknosed Nuclei (%),[2]; [5],9% and 11%
same,Population Tubulin-Different-Phenotype (%),[2]; [5],1% and 6%
same,Total Cell Count,[2]; [5],270 and 101
same,Population Apoptotic (%),[2]; [6],79% and 84%
same,Population Fragmented Nuclei (%),[2]; [6],22% and 17%
same,Population Healthy Nuclei (%),[2]; [6],68% and 73%
same,Population Hoechst High Intensity Objects (%),[2]; [6],1% and 0%
same,Population Membrane Permeable-Phenotype (%),[2]; [6],4% and 8%
same,Population Mitochondria Different-Phenotype (%),[2]; [6],2%
same,Population Mitotic Cells (%),[2]; [6],20% and 15%
same,Population Normal (%),[2]; [6],98% and 100%
same,Population Pyknosed Nuclei (%),[2]; [6],9%
same,Population Tubulin-Different-Phenotype (%),[2]; [6],2% and 3%
same,Total Cell Count,[2]; [6],325 and 141
same,Population Apoptotic (%),[2]; [7],86% and 100%
same,Population Fragmented Nuclei (%),[2]; [7],25% and 19%
same,Population Healthy Nuclei (%),[2]; [7],65% and 71%
same,Population Hoechst High Intensity Objects (%),[2]; [7],2% and 1%
same,Population Membrane Permeable-Phenotype (%),[2]; [7],5% and 8%
same,Population Mitochondria Different-Phenotype (%),[2]; [7],1% and 2%
same,Population Mitotic Cells (%),[2]; [7],13% and 0%
same,Population Normal (%),[2]; [7],97% and 98%
same,Population Pyknosed Nuclei (%),[2]; [7],9%
same,Population Tubulin-Different-Phenotype (%),[2]; [7],4% and 3%
same,Total Cell Count,[2]; [7],319 and 124
same,Population Apoptotic (%),[2]; [8],91% and 87%
same,Population Fragmented Nuclei (%),[2]; [8],13% and 19%
same,Population Healthy Nuclei (%),[2]; [8],76% and 71%
same,Population Hoechst High Intensity Objects (%),[2]; [8],7% and 5%
same,Population Membrane Permeable-Phenotype (%),[2]; [8],3%
same,Population Mitochondria Different-Phenotype (%),[2]; [8],2% and 3%
same,Population Mitotic Cells (%),[2]; [8],8% and 12%
same,Population Normal (%),[2]; [8],92% and 94%
same,Population Pyknosed Nuclei (%),[2]; [8],9% and 8%
same,Population Tubulin-Different-Phenotype (%),[2]; [8],1% and 6%
same,Total Cell Count,[2]; [8],394 and 192
same,Population Apoptotic (%),[2]; [9],91% and 95%
same,Population Fragmented Nuclei (%),[2]; [9],20% and 15%
same,Population Healthy Nuclei (%),[2]; [9],70% and 72%
same,Population Hoechst High Intensity Objects (%),[2]; [9],2% and 0%
same,Population Membrane Permeable-Phenotype (%),[2]; [9],5% and 9%
same,Population Mitochondria Different-Phenotype (%),[2]; [9],0% and 3%
same,Population Mitotic Cells (%),[2]; [9],8% and 4%
same,Population Normal (%),[2]; [9],97% and 99%
same,Population Pyknosed Nuclei (%),[2]; [9],8% and 12%
same,Population Tubulin-Different-Phenotype (%),[2]; [9],3% and 5%
same,Total Cell Count,[2]; [9],427 and 175
same,Population Apoptotic (%),[3]; [4],30% and 43%
same,Population Fragmented Nuclei (%),[3]; [4],4% and 7%
same,Population Healthy Nuclei (%),[3]; [4],83% and 74%
same,Population Hoechst High Intensity Objects (%),[3]; [4],6% and 13%
same,Population Membrane Permeable-Phenotype (%),[3]; [4],0%
same,Population Mitochondria Different-Phenotype (%),[3]; [4],37% and 63%
same,Population Mitotic Cells (%),[3]; [4],70% and 56%
same,Population Normal (%),[3]; [4],93% and 86%
same,Population Pyknosed Nuclei (%),[3]; [4],11% and 17%
same,Population Tubulin-Different-Phenotype (%),[3]; [4],32% and 36%
same,Total Cell Count,[3]; [4],372 and 267
same,Population Apoptotic (%),[3]; [5],30% and 44%
same,Population Fragmented Nuclei (%),[3]; [5],10% and 7%
same,Population Healthy Nuclei (%),[3]; [5],80% and 74%
same,Population Hoechst High Intensity Objects (%),[3]; [5],9% and 27%
same,Population Membrane Permeable-Phenotype (%),[3]; [5],0%
same,Population Mitochondria Different-Phenotype (%),[3]; [5],47% and 68%
same,Population Mitotic Cells (%),[3]; [5],69% and 55%
same,Population Normal (%),[3]; [5],90% and 72%
same,Population Pyknosed Nuclei (%),[3]; [5],9% and 17%
same,Population Tubulin-Different-Phenotype (%),[3]; [5],27% and 26%
same,Total Cell Count,[3]; [5],555 and 371
same,Population Apoptotic (%),[3]; [6],20% and 45%
same,Population Fragmented Nuclei (%),[3]; [6],8% and 9%
same,Population Healthy Nuclei (%),[3]; [6],81% and 78%
same,Population Hoechst High Intensity Objects (%),[3]; [6],5% and 8%
same,Population Membrane Permeable-Phenotype (%),[3]; [6],1% and 0%
same,Population Mitochondria Different-Phenotype (%),[3]; [6],21% and 38%
same,Population Mitotic Cells (%),[3]; [6],79% and 54%
same,Population Normal (%),[3]; [6],94% and 91%
same,Population Pyknosed Nuclei (%),[3]; [6],10% and 12%
same,Population Tubulin-Different-Phenotype (%),[3]; [6],15% and 13%
same,Total Cell Count,[3]; [6],538 and 370
same,Population Apoptotic (%),[3]; [7],33% and 52%
same,Population Fragmented Nuclei (%),[3]; [7],10% and 8%
same,Population Healthy Nuclei (%),[3]; [7],80%
same,Population Membrane Permeable-Phenotype (%),[3]; [7],0%
same,Population Mitochondria Different-Phenotype (%),[3]; [7],38% and 47%
same,Population Mitotic Cells (%),[3]; [7],66% and 47%
same,Population Normal (%),[3]; [7],93% and 75%
same,Population Pyknosed Nuclei (%),[3]; [7],9% and 11%
same,Population Tubulin-Different-Phenotype (%),[3]; [7],29% and 20%
same,Total Cell Count,[3]; [7],661 and 444
same,Population Apoptotic (%),[3]; [8],20% and 38%
same,Population Fragmented Nuclei (%),[3]; [8],11% and 10%
same,Population Healthy Nuclei (%),[3]; [8],82% and 80%
same,Population Hoechst High Intensity Objects (%),[3]; [8],2% and 4%
same,Population Membrane Permeable-Phenotype (%),[3]; [8],1% and 0%
same,Population Mitochondria Different-Phenotype (%),[3]; [8],15% and 28%
same,Population Mitotic Cells (%),[3]; [8],79% and 61%
same,Population Normal (%),[3]; [8],97% and 95%
same,Population Pyknosed Nuclei (%),[3]; [8],6% and 8%
same,Population Tubulin-Different-Phenotype (%),[3]; [8],11% and 13%
same,Total Cell Count,[3]; [8],820 and 534
same,Population Fragmented Nuclei (%),[3]; [9],14% and 13%
same,Population Healthy Nuclei (%),[3]; [9],79% and 77%
same,Population Hoechst High Intensity Objects (%),[3]; [9],4% and 11%
same,Population Membrane Permeable-Phenotype (%),[3]; [9],0% and 1%
same,Population Mitochondria Different-Phenotype (%),[3]; [9],21% and 30%
same,Population Mitotic Cells (%),[3]; [9],77% and 31%
same,Population Normal (%),[3]; [9],95% and 88%
same,Population Pyknosed Nuclei (%),[3]; [9],6% and 9%
same,Population Tubulin-Different-Phenotype (%),[3]; [9],16%
same,Total Cell Count,[3]; [9],984 and 567
